Bioassay records deposited in PubChem by The Scripps Research Institute Molecular Screening Center.
OX1R antag-1 = OX1R (human) antagonism; O43613; OX1R-expressing cells, FRET antagonist read-out; inhibition, % at 6.6 µM; 1.8% of 330,000 active; in the data active = inhibition mostly above about 38%, no sharp cut-off; inactive = mostly below about 40%
OX1R antag-2 = antagonists of human orexin 1 receptor | CHO/OX1R cells, Fluo-8 calcium fluorescence, orexin A | inhibition, % at 5 µM | 0.43% of 330,000 active | AID 434989;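 active = inhibition above its plate's threshold, mean inhibition of all tested compounds on the plate plus 3 SD, cut at about 37% in these data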
TRPML3 agonist = activates the human TRPML3 channel | Q8TDD5 | 0.29% of 220,000 active | HEK293 TRPML3-YFP, Fluo-8 calcium fluorescence; 100% = the carbachol control signal | activation, % at 3 µM | AID 1448;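 active = activation above its plate's cutoff, the mean activation of the plate's test wells plus 3 SD, cut at about 12% in these data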
Target sequence (Q8TDD5 whole entry, looked up): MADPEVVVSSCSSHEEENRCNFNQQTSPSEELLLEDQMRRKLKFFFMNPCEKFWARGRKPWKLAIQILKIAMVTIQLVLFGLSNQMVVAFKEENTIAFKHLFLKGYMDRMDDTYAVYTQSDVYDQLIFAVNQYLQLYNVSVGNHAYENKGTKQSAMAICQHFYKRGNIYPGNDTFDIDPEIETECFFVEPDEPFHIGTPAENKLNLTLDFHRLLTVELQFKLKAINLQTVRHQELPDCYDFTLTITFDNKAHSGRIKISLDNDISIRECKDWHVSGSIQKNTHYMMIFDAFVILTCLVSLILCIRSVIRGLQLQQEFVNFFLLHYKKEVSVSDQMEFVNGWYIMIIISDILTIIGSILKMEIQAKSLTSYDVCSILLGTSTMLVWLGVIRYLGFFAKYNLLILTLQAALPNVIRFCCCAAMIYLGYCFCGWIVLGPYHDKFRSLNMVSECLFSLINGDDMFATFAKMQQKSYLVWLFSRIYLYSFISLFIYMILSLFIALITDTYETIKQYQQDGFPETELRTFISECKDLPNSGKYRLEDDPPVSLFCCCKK
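system = HEK293 cells stably carrying human TRPML3-YFP | doses = one concentration, 3 µM nominal, 0.3% DMSO | timing = dye loading 1 h 37 °C then 30 min ambient, 125 s read | detection = Fluo-8 calcium dye fluorescence, ex 470-495, em 515-575 nm | benchmarks = high control carbachol 87 µM, low control DMSO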
GPR7 antag = human neuropeptides B/W receptor 1 antagonism | AID 1861 | 1.1% of 290,000 active | inhibition, % at 4.4 µM | GPR7-expressing cells, fluorescence antagonist assay; in the data active = inhibition above about 16%, passing the limit was not always enough;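 also: cells stimulated with the agonist NPW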
zfTRPN1 agonist = activates the zebrafish TRPN1 channel. HEK293 zebrafish TRPN1-YFP, Fluo-8 calcium fluorescence; 100% = response to 87 µM carbachol. activation, % at 3 µM. 0.18% of 220,000 active. AID 1424;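 active = activation above its plate's cutoff, the mean activation of test wells on that plate plus 3 SD, cut at about 19% in these data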
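Material – zebrafish TRPN1-YFP in HEK293 cells · Doses – 3 µM single point · Schedule – dye 1 h 37 °C plus 30 min RT · Signal – Fluo-8 calcium fluorescence, excitation 470-495 nm, emission 515-575 nm · Read-out – % activation versus carbachol response · Control set – carbachol high, DMSO low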
CHO parental Ca = counter-screen for OX1R antagonists: effect in parental CHO cells; parental CHO-K1, ATP-induced calcium, Fluo-8 fluorescence; inhibition, % at 5.6 µM; 0.63% of 330,000 active;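 active = inhibition above that plate's mean sample inhibition plus 3 SD, cut at about 26% in these data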
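Material: Parental CHO cells | Reagent: ATP | Compound dosing: Single nominal dose of 5.6 µM per compound | Detection: Intracellular calcium via Fluo-8 no-wash fluorescent dye | Read-out: % inhibition of ATP-induced calcium mobilization | Benchmarks: Low control ATP plus DMSO, high control DMSO only | Replicates: Singlicate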
A number is an active result; n = inactive; x = no result given. A selection: hits, their analogues and other compounds. The true share with any hit is near 3.2%.

SMILES	OX1R antag-1	OX1R antag-2	TRPML3 agonist	GPR7 antag	zfTRPN1 agonist	CHO parental Ca
O=C1CCCC(O)=C1N=Nc1cccc(C(=O)O)c1	70	n	n	n	n	n
COc1cc(C2c3[nH]c4ccccc4c3C[C@@H]3C(=O)N(Cc4ccco4)CC(=O)N23)cc(OC)c1OC (stereo partly specified)	n	n	x	n	x	n
Cc1cccc(-c2noc(CN(C(=O)C(c3ccccc3)c3ccccc3)C(C)C)n2)c1	43	n	n	n	n	69
COc1cc(NC(=S)Nc2ncccc2C)cc(OC)c1OC	45	n	n	n	n	n
Clc1nc(Nc2ccc(N3CCOCC3)cc2)c2ccccc2n1	70	n	n	n	n	n
CC(CNc1nc2ccc(Cl)cc2n2cnnc12)c1ccccc1 (stereo unspecified)	n	n	x	n	x	n
N#Cc1nc(COc2ccccc2Cl)oc1N1CCCC1	n	n	n	n	n	n
CCC(C)c1ccccc1NC(=O)C(C)N(C)Cc1cccc(OC)c1 (stereo unspecified)	n	n	n	n	n	n
O=C1NC(c2ccccc2)C(C(=O)c2cccs2)C(O)(C(F)(F)F)N1 (stereo unspecified)	n	n	n	n	n	n
CC(=O)OC[C@]12CC[C@H]3[C@@](C)(CC[C@H]4C(C)(C)CCC[C@]34C)[C@@H]1C[C@@H](C1=CC(=O)O[C@@H]1OC(C)=O)O2	n	n	x	x	x	n
COc1ccc(NC(=O)c2c(OC)cccc2OC)c(OC)c1	46	n	n	n	n	n
CC(=O)Nc1cc2c(cc1NC(=O)Cn1nc(-c3ccc4c(c3)OCCO4)ccc1=O)OCCO2	n	n	n	n	n	n
Cc1ccc(C)c(N2CCN(C(=O)c3csc4ccccc34)CC2)c1	n	n	n	n	n	n
CCc1ccc(/C=N/Nc2ncnc3nc[nH]c23)cc1	n	n	n	n	n	n
CC1=NN(C(=O)c2ccc(Cn3nc(C)c([N+](=O)[O-])c3C)o2)C(O)(C(F)(F)F)C1 (stereo unspecified)	n	n	n	n	n	n
COc1ccc(S(=O)(=O)NNC(=S)NCCc2ccccc2)c(OC)c1	n	n	x	n	x	n
Cc1noc(/C=C/Nc2ccc(F)cc2F)c1[N+](=O)[O-]	n	n	n	n	n	n
CC(C)N(Cc1ccccc1)C(=O)CN1C(=O)NC2(CCCCCC2)C1=O	n	n	x	x	x	n
CCCCn1c(N)c(N(CCOC)C(=O)CN2C(=O)C3CCCCC3C2=O)c(=O)[nH]c1=O (stereo unspecified)	n	n	x	x	x	n
Nc1cc(S(=O)(=O)Nc2ccccc2Cl)ccc1N1CCCCC1	n	45	x	x	x	30
COc1ccc2ccccc2c1C(O)c1nccn1C (stereo unspecified)	64.1	n	n	n	n	n
O=[N+]([O-])c1cc(-c2ccc(/C=N\n3cnnc3)o2)cc([N+](=O)[O-])c1	69	n	x	n	x	n
Cc1ccc(/C=N\NC(=O)c2cc([N+](=O)[O-])cc([N+](=O)[O-])c2)o1	65.4	n	n	n	n	n
CCc1cccc2c(C(=O)COC(=O)/C=C/c3ccccc3OC)c[nH]c12	63.1	n	n	n	n	n
CCn1cc(C(=O)N2CCN(c3cccc(C)c3C)CC2)c(=O)c2ccc(C)nc21	n	n	n	n	n	n
SMILES	OX1R antag-1	OX1R antag-2	TRPML3 agonist	GPR7 antag	zfTRPN1 agonist	CHO parental Ca
O=C1NCCCC1C(=O)N/N=C/c1ccc([N+](=O)[O-])cc1 (stereo unspecified)	54	n	n	n	n	n
CC(=O)c1cccc(NC(=O)c2ccc([N+](=O)[O-])o2)c1	57	n	x	x	x	n
CC(=O)c1cc(F)c(N2CCN(C(=O)Cc3ccccc3)CC2)cc1C	n	58.5	n	n	n	n
COc1cccc(C(=O)Nc2cc(C)c3c(=O)oc4ccccc4c3n2)c1	45	n	x	x	x	n
O=C(NCc1cccnc1)C1CCC(CNS(=O)(=O)c2cccc3nsnc23)CC1 (stereo unspecified)	n	n	n	n	n	n
CCCc1cc(C(=O)Nc2ccc(OC)cc2[N+](=O)[O-])cs1	x	x	x	n	x	x
CCOC(=O)CSc1nc(N)c(C#N)c(CC(C)C)c1C#N	n	n	n	n	n	n
O=C(NCCCO)/C(=C/c1ccc(-c2cccc([N+](=O)[O-])c2)o1)NC(=O)c1ccccc1	51	n	n	n	n	n
C=CC[n+]1c(/C=C/c2ccc(OC(C)=O)c(OC)c2)ccc2ccccc21	48	n	x	n	x	n
COc1ccc(CCn2c(=N)c(C(=O)NCC3CCCO3)cc3c(=O)n4ccccc4nc32)cc1OC (stereo unspecified)	50.2	n	x	n	x	n
CC1=C(C)/C(=N\OS(=O)(=O)c2ccccc2)C=CC1=O	150	74	16	58	n	65
CCC/C(O)=C1\C(=O)CC(C)(C)CC1=Nc1ccc(OC)cc1OC	n	n	n	16	n	n
COc1ccc(OCC(=O)Nc2ccc(N3CCN(C(=O)c4ccccc4)CC3)c(Cl)c2)cc1	n	n	x	n	x	43.4
Nc1nc(-c2ccc(Cl)cc2)cc(C(F)(F)F)n1	n	n	n	n	n	39
Cc1ccc(SCC(=O)Nc2ccc3c(c2)C(=O)NC3=O)cc1	n	n	n	n	n	n
CSCC(=O)NC1CCCc2c1cnn2-c1cc(F)cc(F)c1 (stereo unspecified)	x	x	x	n	x	x
COc1ccc2ccccc2c1/C=N/NC(=O)c1nnn(-c2nonc2N)c1CN(C)C	n	n	x	n	x	n
Cc1cc(C(=O)N/N=C/c2ccc(-c3ccccc3Cl)o2)n[nH]1	70	n	n	n	n	n
CCN1CCN(C(=O)C2CCCN(S(=O)(=O)c3cccc4nsnc34)C2)CC1 (stereo unspecified)	51.6	n	x	n	x	n
CCN(CC)C(=O)Cn1c(C)c(/C=C/c2cc[n+](C)cc2)c2ccccc21	72	n	x	n	x	n
CCOc1ccc(-n2c(SCc3nc(-c4cccs4)no3)nnc2-c2ccncc2)cc1	n	n	n	18	n	n
CC(=O)Nc1ncc(Cc2cccc(Cl)c2Cl)s1	n	n	n	n	n	n
COc1ccccc1OCC(=O)Nc1c2c(nn1-c1ccc(C)cc1)CS(=O)(=O)C2	n	n	x	x	x	n
CCCCCCCCn1c2c(c(=N)c3ccccc31)CCC2	x	x	n	67	n	x
CCC(=O)N1CCN(c2ccc(Cl)cc2NC(=O)Cc2ccccc2)CC1	n	n	n	16.7	n	n
SMILES	OX1R antag-1	OX1R antag-2	TRPML3 agonist	GPR7 antag	zfTRPN1 agonist	CHO parental Ca
O=C(CCC(=O)Nc1nnc(C2CCCCC2)s1)Nc1ccccc1	n	n	x	n	x	n
N#Cc1c2ccc([N+](=O)[O-])cc2[n+]([O-])n1-c1ccccc1	44.9	n	x	x	x	n
Cc1nonc1NC(=O)CSc1nnc(N)s1	n	n	x	n	x	n
COc1ccc(N(C)S(=O)(=O)c2cccc(C(=O)OCC(=O)NCc3ccccc3OC)c2)cc1	n	n	n	19	n	n
CCc1nnc(NC(=O)COc2ccccc2[N+](=O)[O-])s1	n	n	n	n	n	n
COc1ccc2[nH]c(C(=O)O)c(CCNC(C)=O)c2c1	n	n	n	n	n	n
